The values below come from article PMC9078890 (RSC Advances, 2018).

SMILES strings stand for the structures. Where two headings read alike, the source gives them in different places.

The target of test [1] is Truncated human FAK(PTK2) (Homo sapiens, UniProt Q05397). As to the kind of experiment: In vitro FAK inhibition, HTRF kinEASE-TK kinase assay. Type of test: biochemical. On the technique in general: Time-resolved FRET reads energy transfer from a long-lived donor to a nearby acceptor.
Test [2] has as its target T1, PYK2 (Homo sapiens, UniProt Q14289). Description: Kinase selectivity profiling, HTRF kinEASE-TK. Type of test: biochemical. The method in brief: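 HTRF KinEASE-TK format; enzyme level, reaction time and ATP level were optimised beforehand. Test compound in kinase buffer, at half-log serial dilutions from 100 µM top (final), was mixed with TK substrate-biotin and kinase. ATP was added to start the reaction, which ran at room temperature. Eu3+-cryptate TK antibody and streptavidin-XL665 (0.125 μM final) were added; TR-FRET was read after 1 h. Triplicates; IC50 from sigmoid dose-response fit.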

For test [3], the target named is T1, PYK2. Conditions: read-out: Reported IC50 PYK2; cited from earlier work.
For another test, the target named is EGFR (Homo sapiens, UniProt P00533). Description: biochemical. Type of test: biochemical.
Sequence of EGFR (P00533 25-1210, species assumed): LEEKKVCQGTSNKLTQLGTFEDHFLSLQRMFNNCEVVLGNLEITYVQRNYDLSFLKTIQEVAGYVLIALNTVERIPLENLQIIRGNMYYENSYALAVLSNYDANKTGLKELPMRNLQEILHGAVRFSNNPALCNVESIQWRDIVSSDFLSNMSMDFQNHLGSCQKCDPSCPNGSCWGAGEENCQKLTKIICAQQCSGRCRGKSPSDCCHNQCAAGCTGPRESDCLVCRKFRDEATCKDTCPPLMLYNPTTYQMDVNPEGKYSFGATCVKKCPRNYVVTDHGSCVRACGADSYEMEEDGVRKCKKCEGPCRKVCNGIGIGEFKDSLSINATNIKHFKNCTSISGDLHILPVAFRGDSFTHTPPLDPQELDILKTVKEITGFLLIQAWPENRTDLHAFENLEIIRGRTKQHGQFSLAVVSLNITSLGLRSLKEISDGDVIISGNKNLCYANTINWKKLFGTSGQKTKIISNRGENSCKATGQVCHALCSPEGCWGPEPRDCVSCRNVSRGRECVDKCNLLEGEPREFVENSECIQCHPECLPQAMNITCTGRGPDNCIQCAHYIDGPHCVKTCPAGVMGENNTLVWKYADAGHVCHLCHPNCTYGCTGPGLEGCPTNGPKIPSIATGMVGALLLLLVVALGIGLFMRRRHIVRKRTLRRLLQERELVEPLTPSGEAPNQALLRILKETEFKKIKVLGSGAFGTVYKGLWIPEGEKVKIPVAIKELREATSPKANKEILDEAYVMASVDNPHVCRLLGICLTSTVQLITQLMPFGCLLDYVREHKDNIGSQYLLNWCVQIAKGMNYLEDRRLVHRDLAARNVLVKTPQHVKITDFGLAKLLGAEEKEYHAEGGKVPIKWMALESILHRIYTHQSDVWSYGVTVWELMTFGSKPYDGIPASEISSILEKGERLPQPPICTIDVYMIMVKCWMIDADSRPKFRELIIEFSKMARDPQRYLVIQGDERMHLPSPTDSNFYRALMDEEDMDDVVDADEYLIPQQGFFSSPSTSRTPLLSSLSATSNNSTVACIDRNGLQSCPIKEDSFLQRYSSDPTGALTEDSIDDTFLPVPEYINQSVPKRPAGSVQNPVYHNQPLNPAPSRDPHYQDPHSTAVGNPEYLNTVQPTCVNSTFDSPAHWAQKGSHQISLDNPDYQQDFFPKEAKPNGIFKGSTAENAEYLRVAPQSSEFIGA
Another test concerns the target PDGFRβ (Homo sapiens, UniProt P09619). As to the kind of experiment: Kinase selectivity profiling, HTRF kinEASE-TK. Type of test: biochemical. Conditions: relative to FAK.
The next test has as its target IGF-1R (Homo sapiens, UniProt P08069). Description: Kinase selectivity profiling, HTRF kinEASE-TK. Type of test: biochemical. The note with it: relative to FAK.

T1 sequence (Q14289 whole entry, species assumed): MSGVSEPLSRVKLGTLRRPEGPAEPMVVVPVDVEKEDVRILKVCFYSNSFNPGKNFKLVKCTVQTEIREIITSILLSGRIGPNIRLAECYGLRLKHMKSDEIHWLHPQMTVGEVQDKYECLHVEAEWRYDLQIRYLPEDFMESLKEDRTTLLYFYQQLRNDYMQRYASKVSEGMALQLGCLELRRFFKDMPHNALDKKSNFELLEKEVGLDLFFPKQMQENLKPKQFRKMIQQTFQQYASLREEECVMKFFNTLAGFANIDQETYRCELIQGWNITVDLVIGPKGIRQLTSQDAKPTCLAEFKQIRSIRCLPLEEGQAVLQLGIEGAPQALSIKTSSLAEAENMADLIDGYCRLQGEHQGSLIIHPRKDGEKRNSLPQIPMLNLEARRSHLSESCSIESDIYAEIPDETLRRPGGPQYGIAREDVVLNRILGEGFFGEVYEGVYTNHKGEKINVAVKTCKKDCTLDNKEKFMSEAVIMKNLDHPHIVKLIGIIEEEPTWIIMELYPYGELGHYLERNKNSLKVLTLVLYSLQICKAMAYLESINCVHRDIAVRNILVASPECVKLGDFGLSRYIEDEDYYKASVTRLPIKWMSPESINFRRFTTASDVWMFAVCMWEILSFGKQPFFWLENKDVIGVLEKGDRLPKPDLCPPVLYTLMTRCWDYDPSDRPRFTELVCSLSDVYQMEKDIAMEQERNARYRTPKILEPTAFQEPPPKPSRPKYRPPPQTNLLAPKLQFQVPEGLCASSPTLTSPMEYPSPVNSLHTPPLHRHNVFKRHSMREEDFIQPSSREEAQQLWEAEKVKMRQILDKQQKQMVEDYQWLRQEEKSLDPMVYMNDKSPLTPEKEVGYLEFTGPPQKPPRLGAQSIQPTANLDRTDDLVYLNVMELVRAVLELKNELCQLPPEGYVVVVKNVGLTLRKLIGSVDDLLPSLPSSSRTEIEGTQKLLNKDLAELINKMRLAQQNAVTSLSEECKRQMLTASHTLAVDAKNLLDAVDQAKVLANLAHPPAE
Sequence of Truncated human FAK(PTK2) (Q05397 376-1052): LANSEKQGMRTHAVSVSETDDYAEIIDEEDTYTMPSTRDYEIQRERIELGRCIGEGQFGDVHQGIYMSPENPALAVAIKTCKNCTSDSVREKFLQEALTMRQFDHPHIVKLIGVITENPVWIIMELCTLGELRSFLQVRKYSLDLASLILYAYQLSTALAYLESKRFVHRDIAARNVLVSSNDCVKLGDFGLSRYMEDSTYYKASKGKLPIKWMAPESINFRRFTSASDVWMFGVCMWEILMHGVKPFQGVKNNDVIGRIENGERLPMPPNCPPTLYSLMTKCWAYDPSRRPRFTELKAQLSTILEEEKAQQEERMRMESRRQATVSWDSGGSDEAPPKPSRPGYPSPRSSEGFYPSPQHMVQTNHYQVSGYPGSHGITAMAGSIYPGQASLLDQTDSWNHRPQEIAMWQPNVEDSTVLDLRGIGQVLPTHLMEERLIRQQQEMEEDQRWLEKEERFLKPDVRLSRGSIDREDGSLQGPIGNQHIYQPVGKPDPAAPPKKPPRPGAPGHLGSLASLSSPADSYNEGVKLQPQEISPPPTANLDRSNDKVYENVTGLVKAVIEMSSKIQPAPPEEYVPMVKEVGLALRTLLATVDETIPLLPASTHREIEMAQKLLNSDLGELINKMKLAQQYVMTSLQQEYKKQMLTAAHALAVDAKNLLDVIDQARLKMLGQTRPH
Sequence of PDGFRβ (P09619 33-1106, species assumed): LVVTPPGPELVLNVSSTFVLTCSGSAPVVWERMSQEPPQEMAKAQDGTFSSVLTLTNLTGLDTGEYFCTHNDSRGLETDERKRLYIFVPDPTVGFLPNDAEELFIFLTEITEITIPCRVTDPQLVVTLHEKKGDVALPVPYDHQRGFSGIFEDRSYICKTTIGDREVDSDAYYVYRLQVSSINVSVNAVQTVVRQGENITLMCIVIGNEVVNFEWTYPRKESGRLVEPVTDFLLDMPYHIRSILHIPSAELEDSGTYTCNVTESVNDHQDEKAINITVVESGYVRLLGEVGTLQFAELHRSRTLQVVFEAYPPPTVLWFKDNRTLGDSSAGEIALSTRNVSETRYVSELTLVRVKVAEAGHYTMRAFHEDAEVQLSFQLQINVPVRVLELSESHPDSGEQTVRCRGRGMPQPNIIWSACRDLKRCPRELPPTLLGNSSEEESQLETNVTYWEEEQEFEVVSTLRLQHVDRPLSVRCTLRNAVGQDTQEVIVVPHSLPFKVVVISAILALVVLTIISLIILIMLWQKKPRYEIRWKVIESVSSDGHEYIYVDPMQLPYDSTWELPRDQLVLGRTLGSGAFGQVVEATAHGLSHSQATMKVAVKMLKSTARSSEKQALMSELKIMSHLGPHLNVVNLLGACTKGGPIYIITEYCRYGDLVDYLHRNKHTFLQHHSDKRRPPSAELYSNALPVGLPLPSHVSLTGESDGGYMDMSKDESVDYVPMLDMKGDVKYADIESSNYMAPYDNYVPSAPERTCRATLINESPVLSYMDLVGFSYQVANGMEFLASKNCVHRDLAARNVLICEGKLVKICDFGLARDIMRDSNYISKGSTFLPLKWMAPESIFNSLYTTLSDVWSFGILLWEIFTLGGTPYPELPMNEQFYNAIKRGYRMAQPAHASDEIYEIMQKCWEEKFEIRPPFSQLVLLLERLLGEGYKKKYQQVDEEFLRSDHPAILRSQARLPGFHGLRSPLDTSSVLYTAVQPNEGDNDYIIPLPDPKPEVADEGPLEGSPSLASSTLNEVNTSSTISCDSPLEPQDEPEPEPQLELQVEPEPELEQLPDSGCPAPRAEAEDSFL

For the compound `COc1ccc(Nc2nc(Nc3ccc(OCCOCCOCCF)cc3)ncc2Br)cc1` [[^19F]3, 5-Bromo-N^2-(4-(2-(2-(2-fluoroethoxy)ethoxy)ethoxy)phenyl)-N^4-(4-methoxyphenyl)pyrimidine-2,4-diamine], the concentration for half-maximal inhibition (IC50) in test [1] came to 1110 ± 60.9 nM.
Consider `CNC(=O)c1ccccc1Nc1nc(Nc2ccc(N3CCOCC3)cc2OC)ncc1Cl` [NVP-TAE226, reference compound], for which the half-maximal inhibitory concentration (IC50) at PYK2 [2] (read-out: IC50 ± SD PYK2, mean of three determinations) was 5.7 ± 1.4 nM; at PYK2 [3], 3.5 ± 2.1 nM.
Consider `COc1ccc(Nc2nc(Nc3ccc(OCCOCCF)cc3)ncc2Br)cc1` [[^19F]2, 5-Bromo-N^2-(4-(2-(2-fluoroethoxy)ethoxy)phenyl)-N^4-(4-methoxyphenyl)pyrimidine-2,4-diamine], for which the figures for the concentration for half-maximal inhibition (IC50) (on EGFR; against PYK2 [2]; in test [1]) were 4310 ± 562 nM, 3560 ± 626 nM and 57.1 ± 8.3 nM, respectively. At EGFR (relative to FAK), the “selectivity against EGFR” value is 75.5 folds. At PYK2 [2] (relative to FAK), the “selectivity against PYK2” value was 62.4 folds. Further, at PDGFRβ, the “selectivity against PDGFRβ” value is “more than 200 folds”. Moreover, on IGF-1R, the “selectivity against IGF-1R” value is “more than 200 folds”.

As a reminder, the IC50 is the concentration that gives 50% inhibition.
